ChEMBL document CHEMBL1147968, “Novel lbeta-methylcarbapenems having cyclic sulfonamide moieties: synthesis and evaluation of in vitro antibacterial activity” (2007)

Columns and labels:
Salmonella typhimurium = experiment: Antibacterial activity against Salmonella Typhimurium after 18 to 24 hrs by agar dilution method; type: functional, Salmonella enterica subsp. enterica serovar Typhimurium; details: Salmonella enterica
Procedure, shortened: (§1)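 MICs were determined by agar dilution on test agar. An overnight tryptosoy broth culture was diluted in the same broth to about 10⁶ cells/mL and spotted with an inoculating device onto agar containing serial twofold dilutions of compound. Plates were incubated at 37 °C for 18–20 h, and the MIC was the lowest concentration with no visible growth.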

Streptococcus agalactiae [1] = experiment: Antibacterial activity against Streptococcus agalactiae B after 18 to 24 hrs by agar dilution method; type: functional; procedure, shortened: as §1
[2] = Antibacterial activity against Salmonella oranienburg after 18 to 24 hrs by agar dilution method; type: functional, Salmonella enterica subsp. enterica serovar Oranienburg; details: Salmonella enterica; procedure, shortened: as §1
Escherichia coli [3] = experiment: Antibacterial activity against Escherichia coli 0114 after 18 to 24 hrs by agar dilution method; type: functional; procedure, shortened: as §1
Streptococcus pyogenes = experiment: Antibacterial activity against Streptococcus pyogenes 9889 after 18 to 24 hrs by agar dilution method; type: functional
Procedure, shortened: (§2)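 Agar dilution on test agar holding serial twofold dilutions of compound. Overnight tryptosoy broth cultures were diluted in the same broth to about 10⁶ cells/mL and spotted with an inoculating device. Plates were incubated at 37 °C for 18–20 h.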

Burkholderia cepacia = experiment: Antibacterial activity against Pseudomonas cepacia after 18 to 24 hrs by agar dilution method; type: functional; procedure, shortened: as §1
Serratia marcescens [4] = experiment: Antibacterial activity against Serratia marcescens 6093 after 18 to 24 hrs by agar dilution method; type: functional; procedure, shortened: as §1
Citrobacter freundii = experiment: Antibacterial activity against Citrobacter freundii 323 after 18 to 24 hrs by agar dilution method; type: functional; procedure, shortened: as §1
Escherichia coli [5] = experiment: Antibacterial activity against Escherichia coli 1507 after 18 to 24 hrs by agar dilution method; type: functional; procedure, shortened: as §1
Salmonella typhi = experiment: Antibacterial activity against Salmonella typhi after 18 to 24 hrs by agar dilution method; type: functional, Salmonella enterica subsp. enterica serovar Typhi; details: Salmonella enterica
Procedure, shortened: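 Agar dilution on test agar with serial twofold dilutions of compound. Overnight tryptosoy broth cultures diluted in the same broth to about 10⁶ cells/mL, then applied with an inoculating device. Plates incubated at 37 °C for 18–20 h.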

Escherichia coli [6] = experiment: Antibacterial activity against Escherichia coli TEM after 18 to 24 hrs by agar dilution method; type: functional; procedure, shortened: as §1
Pseudomonas aeruginosa [7] = experiment: Antibacterial activity against Pseudomonas aeruginosa 880/2 after 18 to 24 hrs by agar dilution method; type: functional; procedure, shortened: as §1
Staphylococcus aureus [8] = experiment: Antibacterial activity against Staphylococcus aureus 503 after 18 to 24 hrs by agar dilution method; type: functional; procedure, shortened: as §1
Providencia rettgeri [9] = experiment: Antibacterial activity against Proteus rettgeri 937 after 18 to 24 hrs by agar dilution method; type: functional; procedure, shortened: as §1
Salmonella = experiment: Antibacterial activity against Salmonella orion after 18 to 24 hrs by agar dilution method; type: functional; procedure, shortened: as §1
Streptococcus pneumoniae = experiment: Antibacterial activity against Streptococcus pneumoniae 0025 after 18 to 24 hrs by agar dilution method; type: functional; procedure, shortened: as §1
Pseudomonas aeruginosa [10] = experiment: Antibacterial activity against Pseudomonas aeruginosa 77/2 after 18 to 24 hrs by agar dilution method; type: functional; procedure, shortened: as §1
Pseudomonas aeruginosa [11] = experiment: Antibacterial activity against Pseudomonas aeruginosa 110/2 after 18 to 24 hrs by agar dilution method; type: functional; procedure, shortened: as §1
Enterobacter cloacae [12] = experiment: Antibacterial activity against Enterobacter cloacae after 18 to 24 hrs by agar dilution method; type: functional; procedure, shortened: as §1
Enterobacter cloacae [13] = experiment: Antibacterial activity against Enterobacter cloacae 34 after 18 to 24 hrs by agar dilution method; type: functional; procedure, shortened: as §1
Serratia marcescens [14] = experiment: Antibacterial activity against Serratia marcescens 370 after 18 to 24 hrs by agar dilution method; type: functional; procedure, shortened: as §1
Escherichia coli [15] = experiment: Antibacterial activity against Escherichia coli 086 after 18 to 24 hrs by agar dilution method; type: functional; procedure, shortened: as §1
Pasteurella multocida = experiment: Antibacterial activity against Pasteurella multocida after 18 to 24 hrs by agar dilution method; type: functional; procedure, shortened: as §1
Escherichia coli [16] = experiment: Antibacterial activity against Escherichia coli 04 after 18 to 24 hrs by agar dilution method; type: functional; procedure, shortened: as §1
Streptococcus agalactiae [17] = experiment: Antibacterial activity against Streptococcus agalactiae 32 after 18 to 24 hrs by agar dilution method; type: functional; procedure, shortened: as §1
Pseudomonas aeruginosa [18] = experiment: Antibacterial activity against Pseudomonas aeruginosa 5455 after 18 to 24 hrs by agar dilution method; type: functional; procedure, shortened: as §1
Staphylococcus aureus [19] = experiment: Antibacterial activity against Staphylococcus aureus 1218 after 18 to 24 hrs by agar dilution method; type: functional; procedure, shortened: as §1
Enterococcus durans = experiment: Antibacterial activity against Streptococcus durans D after 18 to 24 hrs by agar dilution method; type: functional; procedure, shortened: as §1
Providencia rettgeri [20] = experiment: Antibacterial activity against Proteus rettgeri 936 after 18 to 24 hrs by agar dilution method; type: functional; procedure, shortened: as §1
Staphylococcus = experiment: Antibacterial activity against coagulase negative Staphylococcus after 18 to 24 hrs by agar dilution method; type: functional; procedure, shortened: as §2
Klebsiella pneumoniae [21] = experiment: Antibacterial activity against Klebsiella pneumoniae 523 after 18 to 24 hrs by agar dilution method; type: functional; procedure, shortened: as §1
Enterococcus faecalis = experiment: Antibacterial activity against Enterococcus faecalis 2347 after 18 to 24 hrs by agar dilution method; type: functional; procedure, shortened: as §1
Proteus mirabilis [22] = experiment: Antibacterial activity against Proteus mirabilis 112/3 after 18 to 24 hrs by agar dilution method; type: functional; procedure, shortened: as §1
[23] = system: Corynebacterium diphtheriae; experiment: Antibacterial activity against Corynebacterium diphtheriae after 18 to 24 hrs by agar dilution method; type: functional; procedure, shortened: as §1
Proteus mirabilis [24] = experiment: Antibacterial activity against Proteus mirabilis 174/3 after 18 to 24 hrs by agar dilution method; type: functional; procedure, shortened: as §1
Serratia marcescens [25] = experiment: Antibacterial activity against Serratia marcescens 14273 after 18 to 24 hrs by agar dilution method; type: functional; procedure, shortened: as §1
Proteus vulgaris = experiment: Antibacterial activity against Proteus vulgaris 868 after 18 to 24 hrs by agar dilution method; type: functional; procedure, shortened: as §1
[26] = Antibacterial activity against Salmonella give after 18 to 24 hrs by agar dilution method; type: functional, Salmonella enterica subsp. enterica serovar Give; details: Salmonella enterica; procedure, shortened: as §1
Staphylococcus aureus [27] = experiment: Antibacterial activity against Staphylococcus aureus giorgio after 18 to 24 hrs by agar dilution method; type: functional; procedure, shortened: as §1
Bacillus subtilis = experiment: Antibacterial activity against Bacillus subtilis ATCC 6633 after 18 to 24 hrs by agar dilution method; type: functional; procedure, shortened: as §1
Staphylococcus aureus [28] = experiment: Antibacterial activity against Staphylococcus aureus 209P after 18 to 24 hrs by agar dilution method; type: functional; procedure, shortened: as §1
Acinetobacter baumannii = experiment: Antibacterial activity against Acinetobacter baumannii 2289 after 18 to 24 hrs by agar dilution method; type: functional; procedure, shortened: as §1
Klebsiella pneumoniae [29] = experiment: Antibacterial activity against Klebsiella pneumoniae 477 after 18 to 24 hrs by agar dilution method; type: functional; procedure, shortened: as §1
Haemophilus influenzae = experiment: Antibacterial activity against Haemophilus influenzae 1210 after 18 to 24 hrs by agar dilution method; type: functional; procedure, shortened: as §1
Escherichia coli [30] = experiment: Antibacterial activity against Escherichia coli V6311/65 after 18 to 24 hrs by agar dilution method; type: functional; procedure, shortened: as §1
Escherichia coli [31] = experiment: Antibacterial activity against Escherichia coli 0126 after 18 to 24 hrs by agar dilution method; type: functional; procedure, shortened: as §1
Priestia megaterium = experiment: Antibacterial activity against Bacillus megaterium after 18 to 24 hrs by agar dilution method; type: functional; procedure, shortened: as §1
Pseudomonas aeruginosa [32] = experiment: Antibacterial activity against Pseudomonas aeruginosa 9027 after 18 to 24 hrs by agar dilution method; type: functional; procedure, shortened: as §1
Trueperella pyogenes = experiment: Antibacterial activity against Corynebacterium pyogenes after 18 to 24 hrs by agar dilution method; type: functional; procedure, shortened: as §1
Micrococcus luteus = experiment: Antibacterial activity against Micrococcus luteus ATCC 9341 after 18 to 24 hrs by agar dilution method; type: functional; procedure, shortened: as §1
Serratia marcescens [33] = experiment: Antibacterial activity against Serratia marcescens 3349 after 18 to 24 hrs by agar dilution method; type: functional; procedure, shortened: as §1
Enterobacter cloacae [34] = experiment: Antibacterial activity against Enterobacter cloacae 417 after 18 to 24 hrs by agar dilution method; type: functional; procedure, shortened: as §1

Measured: MIC

C[C@@H](O)[C@H]1C(=O)N2C(C(=O)O)=C(S[C@@H]3CN[C@H](C(=O)N(C)C)C3)[C@H](C)[C@H]12 [MEROPENEM]
0.025 µg/mL: Citrobacter freundii | Enterobacter cloacae [13] | Klebsiella pneumoniae [21]
0.013 µg/mL: Streptococcus pyogenes
0.2 µg/mL: Pseudomonas aeruginosa [7] | Serratia marcescens [25]
0.1 µg/mL: Salmonella | Providencia rettgeri [20] | Proteus mirabilis [22] | Proteus mirabilis [24] | Proteus vulgaris | Staphylococcus aureus [27] | Staphylococcus aureus [28]
12.5 µg/mL: Enterococcus faecalis | Acinetobacter baumannii
0.05 µg/mL: Salmonella typhimurium | Streptococcus agalactiae [1] | [2] | Serratia marcescens [4] | Staphylococcus aureus [8] | Providencia rettgeri [9] | Serratia marcescens [14] | Escherichia coli [15] | Pasteurella multocida | Bacillus subtilis | Klebsiella pneumoniae [29] | Escherichia coli [31] | Priestia megaterium | Trueperella pyogenes | Micrococcus luteus
0.049 µg/mL: Escherichia coli [16] | Streptococcus agalactiae [17] | Serratia marcescens [33]
1.56 µg/mL: Pseudomonas aeruginosa [18]
0.02 µg/mL: Escherichia coli [3] | Escherichia coli [5] | Escherichia coli [6] | [23] | [26]
0.4 µg/mL: Burkholderia cepacia | Pseudomonas aeruginosa [11] | Pseudomonas aeruginosa [32]
0.8 µg/mL: Pseudomonas aeruginosa [10] | Enterococcus durans
0.098 µg/mL: Staphylococcus
6.25 µg/mL: Staphylococcus aureus [19]
0.01 µg/mL: Salmonella typhi | Streptococcus pneumoniae | Enterobacter cloacae [12] | Escherichia coli [30] | Enterobacter cloacae [34]
3.12 µg/mL: Haemophilus influenzae
